This is a sample that favours compounds with a hit; in the whole collection about 4.3% have one here.
DYRK1A inh = rat Dyrk1A kinase inhibitors, primary screen, biochemical, single point, plate reader. Dual specificity tyrosine-phosphorylation-regulated kinase 1A (Rattus norvegicus), Q63470. ADP-Glo luminescence, NFATc1 peptide. inhibition, % at 12.5 µM. 310,000 tested, 0.43% active. AID 504441, 2011; in the data active = inhibition above about 50%;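 note: plate controls were vehicle with enzyme for no effect and no enzyme for full effect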
ALR inh = inhibitors of human ALR sulfhydryl oxidase, primary screen, biochemical, H2O2 detection, HRP-luminol luminescence, single point | FAD-linked sulfhydryl oxidase ALR (Homo sapiens), P55789 | purified ALR, DTT oxidation | inhibition, % (no concentration beside the values) | 290,000 tested, 3.8% active;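 active = mean replicate inhibition above about 79%, with every replicate also reaching it, limit read from the data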
CAL PDZ FP-1 = untagged CAL PDZ binding inhibitors, primary screen, biochemical, fluorescence polarization, HTS. inhibition, % at 24.9 µM. Golgi-associated PDZ and coiled-coil motif-containing protein (Homo sapiens), Q9HD26. 300,000 tested, 0.92% active. purified CAL PDZ, TMR-peptide fluorescence polarization, 1 h;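 active = mean inhibition of at least 30% with at least half of replicates also reaching 30%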;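 note: 0% = DMSO neutral control and 100% = excess unlabeled competitor peptide PRC23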
CAL PDZ FP-2 = CAL PDZ peptide-binding inhibitors, primary screen, biochemical, fluorescence polarization, Cer-tagged CAL PDZ, HTS | Golgi-associated PDZ and coiled-coil motif-containing protein (Homo sapiens), Q9HD26 | purified CAL PDZ, TMR-peptide fluorescence polarization, 1 h | inhibition, % at 20 µM | 330,000 tested, 0.02% active | AID 504414, 2011;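 active = highest replicate inhibition of at least 40%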;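 note: plate controls were DMSO neutral control wells for no effect and unlabeled competitor peptide control wells for full effect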
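Material: tagged CAL PDZ domain; buffer or medium: 25 mM sodium phosphate pH 7.4, 150 mM NaCl, TCEP, IgG, Thesit; compound dosing: single point, 20 µM; schedule: 1 h incubation at room temperature before polarization reading; measured by: FP readout, S and P plane fluorescence; read-out basis: percent inhibition from loss of millipolarization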
Rtt109 HAT inh = inhibitors of C. albicans Rtt109/Vps75 HAT, primary screen, biochemical, ThioGlo CoA-SH fluorescence, plate reader | purified Rtt109/Vps75, 4 h | inhibition, % at 34.9 µM | 330,000 tested, 0.16% active | AID 540336, 2011;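 active = inhibition of at least 50% in every replicate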
Target sequence (Q5AAJ8 whole entry, looked up): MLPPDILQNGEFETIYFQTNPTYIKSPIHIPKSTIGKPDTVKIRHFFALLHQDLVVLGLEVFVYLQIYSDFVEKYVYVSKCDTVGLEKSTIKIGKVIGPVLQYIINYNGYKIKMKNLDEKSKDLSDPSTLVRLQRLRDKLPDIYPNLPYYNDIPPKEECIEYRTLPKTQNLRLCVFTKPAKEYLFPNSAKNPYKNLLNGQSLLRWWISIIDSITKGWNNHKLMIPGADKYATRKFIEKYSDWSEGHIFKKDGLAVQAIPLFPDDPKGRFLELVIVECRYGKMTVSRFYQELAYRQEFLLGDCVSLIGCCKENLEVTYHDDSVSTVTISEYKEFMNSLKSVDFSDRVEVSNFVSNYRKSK
The depositor's hits bear a star; · = not tested or not shown; + = active, no number.

SMILES	DYRK1A inh	ALR inh	CAL PDZ FP-1	CAL PDZ FP-2	Rtt109 HAT inh
CCOc1cc(/C=C(/C#N)c2nc3ccccc3[nH]2)ccc1Oc1ccc([N+](=O)[O-])cn1	·	-1.6	-11.3	-2.3	-3.6
Cc1c(Br)cnn1C(C)C(=O)N1CCN(c2ccc(F)cc2)CC1 (centres undefined)	·	94.0*	4.7	0.7	7.0
CN(C)c1ccc(/C=N/NC(=O)c2ccco2)cc1	-0.7	98.6*	-2.7	-0.5	6.4
Cc1ccc(NNS(=O)(=O)c2ccc(C)cc2)cc1	2.3	97.8*	-1.2	-1.4	8.7
COc1ccc(-c2cc(C(F)(F)F)n3nc(N)nc3n2)cc1	-5.8	-4.9	·	-2.5	-152.8
COC(=O)c1ccc(S(=O)(=O)NCCc2ccccc2OC)n1C	26.2	8.7	69.0*	-1.3	-2.5
CCN(CC)c1ccc(CNc2nc3ccccc3n2C)cc1	-6.3	98.0*	-6.9	-2.2	-8.3
COc1ccc(OCCCC(=O)Nc2ncn[nH]2)cc1	0.3	-25.4	-1.9	-1.8	-5.3
CCOCCCn1c(=S)[nH]c2cc(C(=O)NCC(OC)OC)ccc2c1=O	-0.5	51.5	-4.2	-2.2	-5.3
CCOC(=O)Cc1c(C)nc2cc(-c3ccc(Cl)cc3)[nH]n2c1=O	2.9	-16.9	-4.0	-1.2	-2.1
CC(=O)N1CCC(=NNc2nc3ccccc3[nH]2)CC1	13.6	99.6*	5.0	-0.8	-0.9
O=C(NNc1c2ccccc2nc2ccccc12)c1ccccc1O	2.9	98.8*	-2.3	0.7	-3.1
Cc1ccc(N(CC(=O)Nc2ccccc2C(=O)NCc2ccco2)S(=O)(=O)c2ccccc2)cc1C	1.8	96.4*	-1.8	0.0	4.6
COc1ccc(OC)c(-c2csc(NC(=O)CSCc3c(C)noc3C)n2)c1	11.7	98.0*	-1.7	-2.1	-3.6
CCCCc1c(O)nc(SCC(=O)c2ccccc2)n(-c2ccccc2)c1=O	·	3.5	-0.1	1.2	12.5
COCCNC(=O)c1onc(CSc2ccc(C)c(C)c2)c1C(=O)O	-2.6	90.4*	-2.6	-1.9	-5.3
Cc1ccc(C(=O)N/C(=C\c2cccs2)C(=O)NCC2CCCO2)cc1C (centres undefined)	·	-6.6	-3.4	-0.8	1.7
Cc1cc(=O)[nH]c(N/N=C/c2c[nH]c3ccccc23)n1	11.9	92.1*	·	-0.5	18.5
CCn1c(N)c(C(=O)N2CCOCC2)sc1=S	-3.0	98.2*	-2.0	0.5	2.4
O=C(Cn1cnc2ccccc21)N/N=C/c1ccccn1	-4.2	99.4*	-1.1	-0.2	-9.6
CCOc1ccc(NC(=O)CCN2CCN(S(=O)(=O)c3ccc(F)cc3)CC2)cc1	-0.6	24.2	74.5*	-0.2	-1.2
Cc1ccc(NCCC#N)cc1C	5.6	-5.6	·	-0.6	-9.6
Cc1ccccc1C(=O)NCC(=O)OCC(=O)NC(C)C1CC2CCC1C2 (centres undefined)	-2.4	1.2	18.3	-0.9	1.6
Oc1ccc(-c2cn3ccccc3n2)cc1O	6.7	98.8*	-1.3	0.4	-2.4
CCOc1ccc(CCNC(=O)CN2C(=O)NC(CCSC)C2=O)cc1OCC (centres undefined)	14.2	-11.1	2.6	-11.9	11.3
CNc1[nH]c(=O)[nH]c(=O)c1N=Nc1cc(Cl)ccc1Cl	·	3.1	·	·	·
CCCN(CCC)CCCNC(=O)CS(=O)Cc1nc(-c2ccc(OC)c(OC)c2)oc1C (centres undefined)	-5.6	99.5*	-1.8	-0.1	-3.7
COc1ccc(CCNC(=O)NCCc2c[nH]c3ccccc23)cc1OC	·	0.3	·	-0.5	3.3
CCN1CCCc2cc(CN(CCN3CCOCC3)C(=O)Nc3ccc(C)c(C)c3)ccc21	-5.2	98.9*	·	-1.4	-2.0
O=C(CSc1ncccn1)Nc1cccc2ccccc12	-1.1	-0.5	-2.8	-2.7	·
